Test results from ChEMBL document CHEMBL1127567, “Retro-binding tripeptide thrombin active-site inhibitors: discovery, synthesis, and molecular modeling” (J Med Chem, 1994).
Square brackets hold non-standard residues; d marks the D form. Peptide text beside a SMILES is read from it. Phe(ol) = N[C@H](CO)Cc1ccccc1; Ahp = NCCCCCCC(=O)O; Ahx = NCCCCCC(=O)O; Ava = NCCCCC(=O)O; GABA = NCCCC(=O)O

Legend:
Prothrombin [1] = biological target: T1, Prothrombin (Homo sapiens, UniProt P00734); experiment: In vitro activity against thrombin with 10 uM substrate s-2238 (D-Phe-Pip-Arg-pNA)
Prothrombin [2] = biological target: T1, Prothrombin; experiment: In vitro activity against thrombin was determined, using a 10 uM substrate s-2238 (D-Phe-Pip-Arg-pNA); 20-30
How it was run: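 Human α-thrombin (0.1 unit/mL) preincubated with inhibitor for 3 min at room temperature in pH 7.4 buffer (30 mM HEPES, 145 mM NaCl, 5 mM KCl, 1 mg/mL PEG-8000). […] Absorbance change at 405 nm followed kinetically. Values are means of at least triplicate determinations.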

Coagulation factor X = Coagulation factor X (Homo sapiens, UniProt P00742); experiment: In vitro activity against Factor Xa was determined
Plasminogen [3] = biological target: T2, Plasminogen (Homo sapiens, UniProt P00747); experiment: In vitro activity against plasmin was determined
Plasminogen [4] = biological target: T2, Plasminogen; experiment: In vitro activity against […] was determined
Prothrombin [5] = biological target: T1, Prothrombin; experiment: In vitro activity against thrombin was determined
Serine protease 1 = Serine protease 1 (Homo sapiens, UniProt P07477); experiment: In vitro activity against trypsin was determined
Serine protease 1, sequence (P07477 whole entry): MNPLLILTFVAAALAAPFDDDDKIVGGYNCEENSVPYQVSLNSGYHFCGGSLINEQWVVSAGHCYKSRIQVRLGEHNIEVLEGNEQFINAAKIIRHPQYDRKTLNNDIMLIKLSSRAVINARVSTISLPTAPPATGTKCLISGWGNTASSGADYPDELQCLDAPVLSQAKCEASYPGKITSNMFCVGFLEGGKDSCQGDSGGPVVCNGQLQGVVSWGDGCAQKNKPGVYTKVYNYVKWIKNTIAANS

T2 sequence (P00747 97-580 limits assumed): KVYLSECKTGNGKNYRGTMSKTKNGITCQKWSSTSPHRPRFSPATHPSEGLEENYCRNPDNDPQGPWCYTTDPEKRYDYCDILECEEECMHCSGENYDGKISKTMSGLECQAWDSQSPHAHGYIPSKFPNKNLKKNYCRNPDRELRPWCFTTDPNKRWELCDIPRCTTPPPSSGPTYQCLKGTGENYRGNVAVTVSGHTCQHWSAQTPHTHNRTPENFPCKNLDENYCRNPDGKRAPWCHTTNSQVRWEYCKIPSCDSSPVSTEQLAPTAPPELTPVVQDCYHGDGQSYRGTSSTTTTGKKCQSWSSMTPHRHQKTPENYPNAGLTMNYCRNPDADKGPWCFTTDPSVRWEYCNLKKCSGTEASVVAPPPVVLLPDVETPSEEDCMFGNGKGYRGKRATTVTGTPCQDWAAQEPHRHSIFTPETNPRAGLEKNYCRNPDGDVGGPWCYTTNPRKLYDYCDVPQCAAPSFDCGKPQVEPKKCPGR
T2 sequence (P00747 581-810 limits assumed): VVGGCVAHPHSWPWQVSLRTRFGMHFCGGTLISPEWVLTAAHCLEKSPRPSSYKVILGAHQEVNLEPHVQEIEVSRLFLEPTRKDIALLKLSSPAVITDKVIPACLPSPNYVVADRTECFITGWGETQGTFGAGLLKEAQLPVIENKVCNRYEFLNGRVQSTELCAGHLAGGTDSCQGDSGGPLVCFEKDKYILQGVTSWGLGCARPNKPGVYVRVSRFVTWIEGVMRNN
Coagulation factor X, sequence (P00742 41-179 limits assumed): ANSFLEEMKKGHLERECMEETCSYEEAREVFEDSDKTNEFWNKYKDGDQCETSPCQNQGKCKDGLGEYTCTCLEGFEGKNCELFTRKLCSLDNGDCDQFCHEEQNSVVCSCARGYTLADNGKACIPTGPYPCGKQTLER
Coagulation factor X, sequence (P00742 235-488 limits assumed): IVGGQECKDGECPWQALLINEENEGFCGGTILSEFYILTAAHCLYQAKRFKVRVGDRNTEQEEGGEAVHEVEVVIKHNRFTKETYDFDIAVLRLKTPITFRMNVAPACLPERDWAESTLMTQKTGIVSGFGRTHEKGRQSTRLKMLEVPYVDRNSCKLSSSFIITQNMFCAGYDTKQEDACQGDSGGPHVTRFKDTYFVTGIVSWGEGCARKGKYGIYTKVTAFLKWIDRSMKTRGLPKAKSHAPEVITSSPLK

## COC(=O)[C@H](Cc1ccccc1)NC(=O)[C@H](CC(C)C)NC(=O)[C@H](Cc1ccccc1)NC(=O)CCCNC(=N)N
Prothrombin [1]
  IC50: 1.41 µM

## COC(=O)[C@H](Cc1ccccc1)NC(=O)[C@H](CC(C)C)NC(=O)[C@H](Cc1ccccc1)NC(=O)CCCN (H-[GABA]FLF-OMe)
Prothrombin [1]
  IC50: > 300 µM

## COC(=O)[C@H](Cc1ccccc1)NC(=O)[C@H](CC(C)C)NC(=O)[C@H](Cc1ccccc1)NC(=O)CCCCNC(=N)N
Prothrombin [1]
  IC50: 154 µM

## CC(C)C[C@H](NC(=O)[C@@H](N)Cc1ccccc1)C(=O)N[C@@H](CC1CCCCC1)[C@@H](O)c1nccs1
Prothrombin [1]
  IC50: > 530 µM

## COC(=O)C(O)[C@H](CCCCN)NC(=O)[C@@H]1CCCN1C(=O)[C@@H](Cc1ccccc1)NC(=O)CCCCCN (some centres undefined)
Prothrombin [1]
  IC50: 17.6 µM

## COC(=O)C(O)[C@H](CCCCN)NC(=O)[C@@H]1CCCN1C(=O)[C@H](N)Cc1ccccc1 (some centres undefined)
Prothrombin [2]
  IC50: 30 µM

## COC(=O)[C@H](Cc1ccccc1)NC(=O)[C@H](CC(C)C)NC(=O)[C@@H](N)Cc1ccccc1 (H-Phe-Leu-Phe-OMe)
Prothrombin [1]
  IC50: > 333 µM

## COC(=O)[C@H](Cc1ccccc1)NC(=O)[C@H](CC(C)C)NC(=O)[C@H](Cc1ccccc1)NC(=O)CCCCN (H-[Ava]FLF-OMe)
Prothrombin [1]
  IC50: 57.1 µM

## COC(=O)[C@H](Cc1ccccc1)NC(=O)[C@H](CC(C)C)NC(=O)[C@H](Cc1ccccc1)NC(=O)CCCCCNC(=N)N
Prothrombin [1]
  IC50: > 200 µM

## CC(C)C[C@H](NC(=O)[C@H](Cc1ccccc1)NC(=O)CCCN=C(N)N)C(=O)N[C@@H](CC1CCCCC1)[C@@H](O)c1nccs1
Coagulation factor X
  IC50: 6 µM
Plasminogen [3]
  IC50: 143 µM

## COC(=O)[C@H](Cc1ccccc1)NC(=O)[C@H](CC(C)C)NC(=O)[C@H](Cc1ccccc1)NC(=O)CCCCCCN (H-[Ahp]FLF-OMe)
Prothrombin [1]
  IC50: 330 µM

## COC(=O)[C@H](Cc1ccccc1)NC(=O)[C@H](CC(C)C)NC(=O)[C@H](Cc1ccccc1)NC(=O)CCCCCN (H-[Ahx]FLF-OMe)
Prothrombin [1]
  IC50: 80 µM

## CC(C)C[C@H](NC(=O)[C@H](Cc1ccccc1)NC(=O)CCCCN)C(=O)N[C@H](CO)Cc1ccccc1 (H-[Ava]FL[Phe(ol)])
Prothrombin [1]
  IC50: 100 µM

## CC(C)C[C@H](NC(=O)[C@H](Cc1ccccc1)NC(=O)CCCCCN)C(=O)N[C@@H](CC1CCCCC1)[C@@H](O)c1nccs1
Prothrombin [1]
  IC50: 7.5 µM

## CN[C@H](Cc1ccccc1)C(=O)N1CCC[C@H]1C(=O)N[C@H](C=O)CCCN=C(N)N
Coagulation factor X
  IC50: 4 µM
Plasminogen [4]
  IC50: 0.23 µM
Prothrombin [5]
  IC50: 0.008 µM
Serine protease 1
  IC50: 0.008 µM
